Wnt act: activators of Wnt/beta-catenin signaling | activation, % at 9.35 µM | actives 1.2% (n = 300,000) | Wnt/beta-catenin reporter cell assay, activator, plate reader; in the data active means activation above about 30%, passing the limit was not always enough; inconclusive means no clear call, values can overlap the other calls
Env fusion inh: inhibitors of HIV Env-mediated cell fusion; inhibition, % at 12.3 µM; HeLa-JRFL Env/CEM21 cell fusion, luciferase; actives 1.1% (n = 360,000);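 active means mean replicate inhibition score of at least 50 and every replicate individually at or above 50; inconclusive means only one of the two criteria met; inactive means mean below 50 and not all replicates reaching 50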
esBAF inh: blocks esBAF chromatin remodeling in mouse ES cells. Bmi1-luciferase knock-in reporter, 24 h; 100% = twice the neutral-well signal. reporter increase, % at 12.5 µM. actives 2% (n = 350,000). AID 602393; in the data active means activation above about 40%; inconclusive means no clear call, values can overlap the other calls;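 further: a rise in the Bmi1 reporter signal indicates esBAF inhibition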
ERAP1 inh: ERAP1 (human) enzyme inhibition | recombinant ERAP1, Leu-AMC fluorescence, 60 min | inhibition, % at 10.7 µM | actives 0.15% (n = 340,000);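 active means mean replicate inhibition of at least 30%, or all replicates individually reaching that 30% level; inactive means mean below 30% and not every replicate reaching it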
Target sequence (Q9NZ08 whole entry, looked up): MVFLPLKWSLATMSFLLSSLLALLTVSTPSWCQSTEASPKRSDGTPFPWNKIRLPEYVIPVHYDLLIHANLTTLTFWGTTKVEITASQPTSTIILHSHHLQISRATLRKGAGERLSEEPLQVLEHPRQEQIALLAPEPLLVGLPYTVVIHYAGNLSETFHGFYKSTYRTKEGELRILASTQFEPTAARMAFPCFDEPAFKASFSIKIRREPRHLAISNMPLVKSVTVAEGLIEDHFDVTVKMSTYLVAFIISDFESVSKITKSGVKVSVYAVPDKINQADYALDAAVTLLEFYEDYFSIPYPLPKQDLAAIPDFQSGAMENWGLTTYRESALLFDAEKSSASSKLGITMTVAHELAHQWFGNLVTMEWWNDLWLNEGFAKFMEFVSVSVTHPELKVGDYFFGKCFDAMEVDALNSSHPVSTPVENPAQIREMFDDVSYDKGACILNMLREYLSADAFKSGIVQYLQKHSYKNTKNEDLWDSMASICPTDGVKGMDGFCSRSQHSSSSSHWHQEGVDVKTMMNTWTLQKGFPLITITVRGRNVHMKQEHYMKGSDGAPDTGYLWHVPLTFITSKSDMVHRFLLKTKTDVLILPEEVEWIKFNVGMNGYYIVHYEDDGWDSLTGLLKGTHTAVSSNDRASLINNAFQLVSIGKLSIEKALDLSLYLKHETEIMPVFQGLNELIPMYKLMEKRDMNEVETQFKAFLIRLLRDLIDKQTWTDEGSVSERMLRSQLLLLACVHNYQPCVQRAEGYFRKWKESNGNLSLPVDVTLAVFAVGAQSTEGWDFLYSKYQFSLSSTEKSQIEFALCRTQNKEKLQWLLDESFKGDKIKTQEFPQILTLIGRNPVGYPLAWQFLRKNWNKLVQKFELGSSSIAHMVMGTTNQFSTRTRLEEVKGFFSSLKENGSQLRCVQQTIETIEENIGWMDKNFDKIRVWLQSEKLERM
MITF TRPM1 HTS: activators of MITF-driven TRPM1 promoter activity in SK-MEL-5 cells. SK-MEL-5 TRPM1-promoter luciferase, 24 h; % of positive control, neutral wells = 0. actives 0.75% (n = 300,000). activation, % at 12.5 µM;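 active means mean activation of at least 80% with every replicate also reaching 80%; inconclusive means mean reaches 80% but some replicate falls short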
Cneo AK release: Cryptococcus neoformans lysis via adenylate kinase release. C. neoformans lysis, adenylate kinase release luminescence, 4 h; normalised: neutral wells 0, clomiphene wells 100. lysis activity, % at 15 µM. actives 0.2% (n = 360,000). AID 651654;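 active means mean lysis activity across replicates of at least 80%, whatever share of replicates individually reach that level; inactive means mean lysis activity below 80%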
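Schedule: static 4 h at 37 °C with compound, 1 h detection; system: C. neoformans cells; benchmarks: Clomiphene as positive control; buffer or medium: fresh YPD medium; measure: luminescence rise reflecting yeast cell lysis; measured by: luminescent adenylate kinase detection reagent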
Numbers stand for hits. An excerpt weighted towards active compounds, which were near 3.5% of everything screened.

Screening Cc1nn(Cc2c(F)c(F)c(F)c(F)c2F)c(C)c1NC(=O)c1cccc(COc2ccc(Cl)cc2)c1 returned Wnt act inactive, Env fusion inh 63, esBAF inh inactive, MITF TRPM1 HTS inactive and Cneo AK release inactive.
`Cc1ccsc1/C=N/Nc1cccc(C(=O)O)c1` gave Wnt act inactive, Env fusion inh 68, ERAP1 inh inactive and MITF TRPM1 HTS inactive.
Cc1occc1C(=O)N/N=C/c1ccccc1[N+](=O)[O-] was read as Wnt act 44.0, Env fusion inh inactive and Cneo AK release inactive.
For COc1cc(NC(=O)c2ccccc2Cl)ccc1NC(=O)c1ccco1 the results were Wnt act inactive, Env fusion inh inactive, esBAF inh 51.4, MITF TRPM1 HTS 92.5 and Cneo AK release inactive.
Screening C[C@@H]1CCCCO[C@H](CN(C)C(=O)NC2CCCCC2)[C@H](C)CN([C@H](C)CO)C(=O)c2cc(NS(=O)(=O)c3ccc(F)cc3)ccc2O1 returned Env fusion inh inactive, esBAF inh inactive, ERAP1 inh inactive and Cneo AK release inactive.
COc1ccc(C2=NN(S(C)(=O)=O)C(c3ccc4nccnc4c3)C2)cc1 (stereo unspecified) was read as Wnt act inactive, Env fusion inh inactive and MITF TRPM1 HTS inactive.
c1ccc2c(Nc3nc4c(s3)CCCC4)cccc2c1 was read as Wnt act 35, Env fusion inh inactive, esBAF inh inactive and Cneo AK release inactive.
Screening CCOC(=O)CNC(=O)c1sc(NC(=O)c2cccc(F)c2)nc1C returned esBAF inh 54, MITF TRPM1 HTS inactive and Cneo AK release inactive.
Screening C/C=C/c1ccc([C@@H]2[C@H]3CN(C(=O)Nc4ccc(OC)cc4)CCCCN3[C@H]2CO)cc1 returned ERAP1 inh inactive and Cneo AK release 114.
Screening Clc1ccc(CSc2cc3c(nn2)-c2ccccc2CC3)cc1 returned esBAF inh 52, MITF TRPM1 HTS inactive and Cneo AK release inactive.
COc1ccccc1C(=O)C1CCCN(C(=O)c2ccccc2C(C)=O)C1 (stereo unspecified) was read as Wnt act inactive, Env fusion inh inactive, esBAF inh 49.6, ERAP1 inh inactive, MITF TRPM1 HTS inactive and Cneo AK release inactive.
`COc1ccccc1CN(C)C(=O)C1COc2ccccc2O1` (stereo unspecified) gave Wnt act 39, Env fusion inh inactive, esBAF inh inactive and Cneo AK release inactive.
For O=C(Nc1nccs1)c1sc2ccccc2c1Cl the results were MITF TRPM1 HTS inactive and Cneo AK release inactive.
For NNC(=O)C(Cc1ccc(O)cc1)N1Cc2ccccc2C1=O (stereo unspecified) the results were Wnt act inactive, Env fusion inh inactive, esBAF inh inactive, ERAP1 inh inactive, MITF TRPM1 HTS inactive and Cneo AK release inactive.
`C[C@@H]1CCCCO[C@H](CN(C)C(=O)Cc2ccccc2)[C@H](C)CN([C@@H](C)CO)C(=O)c2cc(NC(=O)Nc3ccc4c(c3)OCO4)ccc2O1` gave Env fusion inh inactive, esBAF inh inactive, ERAP1 inh inactive and Cneo AK release inactive.
For COc1ccc2c3c([nH]c2c1)[C@@H](CO)N(C(=O)CN1CCOCC1)CC31CN(Cc2ccccc2)C1 the results were ERAP1 inh inactive.
`O=C(O)c1ccc(N/N=C/c2cc3ccccc3nc2Cl)cc1` gave Wnt act inactive, Env fusion inh inactive, ERAP1 inh inactive and MITF TRPM1 HTS 88.
`Cc1cccc(S(=O)(=O)N[C@H]2CC[C@H](CCNC(=O)c3cnccn3)O[C@@H]2CO)c1` gave Env fusion inh inactive, esBAF inh inactive, ERAP1 inh inactive and Cneo AK release inactive.
`C[C@H]1CN([C@@H](C)CO)C(=O)c2cc(N(C)C)ccc2O[C@H]1CN(C)Cc1ccc(Oc2ccccc2)cc1` gave Env fusion inh inactive, esBAF inh inactive, ERAP1 inh inactive and Cneo AK release inactive.
Screening COc1ccccc1-c1ccc2c(c1)C(C)(Cc1ccc(F)c(Cl)c1)C(=O)N2 (stereo unspecified) returned Wnt act inactive, Env fusion inh 96, esBAF inh inactive, ERAP1 inh inactive and Cneo AK release inactive.

Compound activity as filed in PubChem.
